Source: paper PMC8395693 (JACS Au, 2021)

tested on: not given; test: not given; settings: based on gold; cited from earlier work

Structure (SMILES)	MTD (maximum tolerated dose)
CC(=O)OC[C@H]1O[C@@H]([S-])[C@H](OC(C)=O)[C@@H](OC(C)=O)[C@@H]1OC(C)=O.CCP(CC)CC.[Au+] [auranofin]	12 mg/kg

tested on: MDA-MB-231; test: Cell viability; assay type: cell-based; settings: Homo sapiens, MDA-MB-231, 72 h, read-out: IC50 value
Summary of the method: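 Test compounds were added from stock solutions so that the final DMSO was <1%, and MDA-MB-231 cells were incubated with them for 72 h. Viability was read after exposure and IC50 derived. Data are mean ± s.e.m., n = 3.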

Structure (SMILES)	IC50
c1cnc2c(c1)ccc1cccnc12 [1,10-phenantrholine]	7.21 ± 1.68 µM
Cc1ccnc2c1ccc1c(C)ccnc12 [4,7-dimethylphenanthroline]	14.1 ± 2.58 µM

same assay, conditions: read-out: IC50 value; MDA-MB-231, MTT assay, 72 h, mean ± s.e.m., n = 3

Structure (SMILES)	IC50
[Au+].[F][Sb-]([F])([F])([F])([F])[F].c1ccc(-c2ccccn2)nc1.c1ccc(P(c2ccccc2)c2ccccc2)cc1 [AuTri-3]	6.56 ± 0.354 µM
[Au+].[F][Sb-]([F])([F])([F])([F])[F].c1ccc([As](c2ccccc2)c2ccccc2)cc1.c1cnc2c(c1)ccc1cccnc12 [AuTri-4]	3.98 ± 0.359 µM
[F][Sb-]([F])([F])([F])([F])[F].[Na+] [NaSbF6]	> 50 µM
CC(=O)OC[C@H]1O[C@@H]([S-])[C@H](OC(C)=O)[C@@H](OC(C)=O)[C@@H]1OC(C)=O.CCP(CC)CC.[Au+] [auranofin]	1.31 ± 0.15 µM
c1ccc(-c2ccnc3c2ccc2c(-c4ccccc4)ccnc23)cc1 [bathophenanthroline]	7.48 ± 1.64 µM
c1ccc(-c2ccccn2)nc1 [bipyridine]	17.5 ± 0.354 µM
N.N.[Cl][Pt][Cl] [cisplatin]	34.6 ± 0.783 µM

tested on: MDA-MB-231; test: Transmission electron microscopy of mitochondrial morphology; assay type: cell-based; settings: AuTri-9 10 µM, 1 h
Summary of the method: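 MDA-MB-231 cells were exposed to the test compound for 1 h. Vehicle wells received 1% DMSO. Reference inducers were run alongside: staurosporine (apoptosis), hydrogen peroxide (necrosis), rapamycin (autophagy) and erastin (ferroptosis). Mitochondria were imaged by TEM. Maximal cristae width was measured in 10 randomly chosen cells on randomly chosen mitochondria, with up to 3 cristae per mitochondrion and 100 cristae per cell, given as mean ± s.e.m.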

Structure (SMILES)	morphological changes in mitochondria (TEM)
OO [H2O2, hydrogen peroxide]	mitochondrial structure remains intact
CCOc1ccccc1-n1c(C(C)N2CCN(C(=O)COc3ccc(Cl)cc3)CC2)nc2ccccc2c1=O (centres unmarked) [erastin]	mitochondrial shrinkage
CO[C@H]1C[C@@H]2CC[C@@H](C)[C@@](O)(O2)C(=O)C(=O)N2CCCC[C@H]2C(=O)O[C@H]([C@H](C)C[C@@H]2CC[C@@H](O)[C@H](OC)C2)CC(=O)[C@H](C)/C=C(\C)[C@@H](O)[C@@H](OC)C(=O)[C@H](C)C[C@H](C)/C=C/C=C/C=C/1C [rapamycin]	no distinct morphological changes to mitochondria
CN[C@@H]1C[C@H]2O[C@@](C)([C@@H]1OC)n1c3ccccc3c3c4c(c5c6ccccc6n2c5c31)C(=O)NC4 [staurosporine]	no distinct morphological changes to mitochondria
